# Measurements taken from article PMC5788574 (The Journal of comparative neurology, 2017).
# Like-named read-outs stand apart in the source and are kept apart here.
# How the values were obtained:
# hα2β2 nAChR = hα2β2 nAChR (Homo sapiens, UniProt P17787+Q15822); test: biochemical; type: binding
# hβ4 nAChR subtypes = type: binding, human; conditions: read-out: Affinity for hβ4 nAChR subtypes; range over α4β4, α3β4, α2β4
# nAChR α2β4 = nAChR α2β4 (Homo sapiens, UniProt P30926+Q15822); test: biochemical; type: binding
# Chain of nAChR α2β4 (Q15822 27-529): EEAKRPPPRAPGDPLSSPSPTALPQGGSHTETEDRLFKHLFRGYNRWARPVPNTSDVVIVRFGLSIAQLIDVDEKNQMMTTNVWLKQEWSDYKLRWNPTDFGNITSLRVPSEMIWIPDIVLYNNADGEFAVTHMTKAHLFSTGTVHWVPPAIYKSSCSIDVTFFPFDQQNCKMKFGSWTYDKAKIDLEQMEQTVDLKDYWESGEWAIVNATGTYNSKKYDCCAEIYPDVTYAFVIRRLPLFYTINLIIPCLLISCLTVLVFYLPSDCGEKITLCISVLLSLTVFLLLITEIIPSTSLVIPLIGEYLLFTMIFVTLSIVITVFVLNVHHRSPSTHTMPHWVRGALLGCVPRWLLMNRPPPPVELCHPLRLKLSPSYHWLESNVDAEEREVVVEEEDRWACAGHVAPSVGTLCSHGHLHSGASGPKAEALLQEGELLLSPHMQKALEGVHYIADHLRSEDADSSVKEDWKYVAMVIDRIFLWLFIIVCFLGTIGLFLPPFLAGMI
# Chain of nAChR α2β4 (P30926 22-498): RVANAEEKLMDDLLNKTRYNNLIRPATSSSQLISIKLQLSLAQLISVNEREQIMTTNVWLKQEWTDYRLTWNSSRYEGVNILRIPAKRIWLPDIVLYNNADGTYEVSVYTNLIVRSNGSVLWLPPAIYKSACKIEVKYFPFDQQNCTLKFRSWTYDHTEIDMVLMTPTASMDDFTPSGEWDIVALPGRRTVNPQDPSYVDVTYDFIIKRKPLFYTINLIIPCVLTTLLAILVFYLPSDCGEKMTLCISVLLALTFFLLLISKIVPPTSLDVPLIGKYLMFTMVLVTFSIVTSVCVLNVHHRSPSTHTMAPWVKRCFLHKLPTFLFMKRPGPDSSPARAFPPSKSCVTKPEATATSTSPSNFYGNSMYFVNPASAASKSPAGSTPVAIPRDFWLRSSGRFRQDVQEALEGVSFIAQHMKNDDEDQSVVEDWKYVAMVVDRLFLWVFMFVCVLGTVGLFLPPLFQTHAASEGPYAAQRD
# [1] = partial agonist; ref Niaura, Jones, & Kirkpatrick, 2006; cited from earlier work
# α4β2* nAChRs [2] = test: Rhesus monkey brain [18F]Nifene PET; type: in vivo, rhesus monkey (Macaca mulatta)
# Outline: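 Rhesus monkeys (8–10 kg) had ketamine/xylazine IM, or ketamine/atropine IM plus 1–2% isoflurane. A bolus of about 48–111 MBq radiotracer was followed by at least 120 min acquisition on an HR+ or microPET scanner. Data were binned into 23 frames and reconstructed by filtered back projection. Circular ROIs on cerebellum, thalamus, lateral geniculate and cortex gave time-activity curves and BPND.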
# α4β2* nAChRs [3] = test: Rat brain [18F]Nifene PET/CT; type: in vivo; conditions: rat PET
# Outline: (§1)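 Sprague-Dawley rats (250–400 g) were induced with 4% isoflurane and kept on 2.5% during the scan. A bolus of about 24 MBq radiotracer was followed by dynamic acquisition for up to 120 min, then CT for attenuation correction. Images were normalized to stereotaxic space via an MRI rat template. Time-activity curves came from atlas-guided VOIs without partial volume correction. Logan noninvasive DVR, with BPND = DVR−1.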
# [4] = Tolerability of [18F]Nifene in human PET subjects; type: in vivo; conditions: 185 MBq, <0.10 μg per injection
# Outline: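 Healthy volunteers aged 21–69 (4 male, 4 female) studied under an FDA investigational new drug application. Each received a bolus of about 185 MBq radiotracer in sterile saline. Vital signs and laboratory results were assessed for adverse or clinically detectable pharmacologic effects.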
# α4β2* nAChRs [5] = test: Human brain [18F]Nifene PET, distribution volume ratio; type: in vivo; conditions: for DVR ATR / DVR CB / DVR Frontal cortex / DVR LG / DVR OG / DVR Pit / DVR Red Nucleus / DVR SLF / DVR SN/VTA / DVR Thalamus: corpus callosum reference
# Outline: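 Eight healthy volunteers (4 male, 4 female), 21–69 years. Bolus of about 185 MBq radiotracer, then 90 min dynamic 3-D acquisition on an HR+ scanner. Frames were […], reconstructed by filtered back projection with a 4 mm Gaussian filter. FreeSurfer regions came from coregistered 3 T MRI. Parametric DVR images were made by MRTM2 with corpus callosum as reference.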
# [6] = after intravenous administration; ref Kant et al., 2011; cited from earlier work
# α4β2* nAChRs [7] = test: [18F]Nifene PET across species; type: in vivo; conditions: all species (mice, rats, monkeys, and humans)
# α4β2* nAChRs [8] = test: Mouse brain [18F]Nifene PET/CT; type: in vivo; conditions: mouse PET
# Outline: as §1, with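 “BALB/c mice (25–30” for “Sprague-Dawley rats (250–400”, “2%” for “2.5%”, “9.25” for “24”, “coregistered” for “normalized”, “to” for “to stereotaxic space via”, “mouse” for “rat”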
# [9] = ref Kimes et al., 2003; cited from earlier work
# nAChR α4β4 = nAChR α4β4 (Homo sapiens, UniProt P30926+P43681); type: binding
# Chain of nAChR α4β4 (P43681 29-627): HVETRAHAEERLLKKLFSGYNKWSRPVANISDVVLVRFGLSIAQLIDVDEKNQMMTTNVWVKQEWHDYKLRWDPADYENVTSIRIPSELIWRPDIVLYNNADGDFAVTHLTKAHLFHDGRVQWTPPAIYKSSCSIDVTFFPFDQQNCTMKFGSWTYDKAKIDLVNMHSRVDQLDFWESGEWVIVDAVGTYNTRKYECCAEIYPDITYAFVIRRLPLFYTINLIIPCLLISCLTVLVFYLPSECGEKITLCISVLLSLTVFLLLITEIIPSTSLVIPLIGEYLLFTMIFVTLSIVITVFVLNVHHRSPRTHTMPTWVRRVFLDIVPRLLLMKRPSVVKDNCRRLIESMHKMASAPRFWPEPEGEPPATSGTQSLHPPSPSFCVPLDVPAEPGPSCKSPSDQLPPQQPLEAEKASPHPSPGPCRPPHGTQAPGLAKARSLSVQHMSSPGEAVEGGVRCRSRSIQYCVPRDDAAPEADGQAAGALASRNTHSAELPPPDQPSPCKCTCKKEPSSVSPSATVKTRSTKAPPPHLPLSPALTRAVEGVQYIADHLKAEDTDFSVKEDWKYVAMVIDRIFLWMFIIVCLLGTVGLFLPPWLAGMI
# Chain of nAChR α4β4 (P30926 22-498): as the sequence (P30926 22-498) above
# [10] = system: all other receptor subtypes tested; test: PDSP screen of other receptor subtypes at 10 μM; type: binding, human; conditions: significant inhibition >50%
# hα3β2 nAChR = hα3β2 nAChR (Homo sapiens, UniProt P17787+P32297); type: binding
# Chain of hα3β2 nAChR (P17787 26-502): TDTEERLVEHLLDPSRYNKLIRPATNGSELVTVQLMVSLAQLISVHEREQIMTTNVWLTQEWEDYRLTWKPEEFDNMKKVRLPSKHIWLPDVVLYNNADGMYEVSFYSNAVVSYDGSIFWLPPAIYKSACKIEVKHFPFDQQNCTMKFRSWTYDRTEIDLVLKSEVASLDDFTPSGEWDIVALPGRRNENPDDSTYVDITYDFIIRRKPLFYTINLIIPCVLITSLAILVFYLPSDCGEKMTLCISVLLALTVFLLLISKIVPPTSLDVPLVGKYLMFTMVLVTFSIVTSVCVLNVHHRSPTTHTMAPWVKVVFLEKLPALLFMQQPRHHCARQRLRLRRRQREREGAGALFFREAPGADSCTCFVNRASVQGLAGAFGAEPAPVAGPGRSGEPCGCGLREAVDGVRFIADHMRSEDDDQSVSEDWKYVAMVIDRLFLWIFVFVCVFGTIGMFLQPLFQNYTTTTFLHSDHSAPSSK
# Chain of hα3β2 nAChR (P32297 32-505): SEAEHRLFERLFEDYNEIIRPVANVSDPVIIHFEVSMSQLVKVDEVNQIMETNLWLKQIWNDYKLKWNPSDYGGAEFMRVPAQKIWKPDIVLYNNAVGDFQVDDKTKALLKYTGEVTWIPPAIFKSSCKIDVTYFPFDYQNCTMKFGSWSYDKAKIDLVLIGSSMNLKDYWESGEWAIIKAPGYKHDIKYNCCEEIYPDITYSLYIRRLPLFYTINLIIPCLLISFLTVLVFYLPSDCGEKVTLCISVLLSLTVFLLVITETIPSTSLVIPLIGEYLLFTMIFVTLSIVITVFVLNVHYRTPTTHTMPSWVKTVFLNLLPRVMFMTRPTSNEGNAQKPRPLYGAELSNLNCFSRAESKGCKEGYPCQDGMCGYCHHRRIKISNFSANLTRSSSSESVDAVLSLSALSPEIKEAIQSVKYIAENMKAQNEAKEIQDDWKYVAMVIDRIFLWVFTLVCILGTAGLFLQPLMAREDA
# [11] = Expanded acute toxicity study, intravenous, rats; type: in vivo, Sprague-Dawley rats
# human α4β2 nAChR = test: [86Rb+]rubidium efflux functional assay, YXα4β2H1 cells; type: cell-based; conditions: for As Antagonist, α4β2 nAChR, inhibition of nicotine-stimulated 86Rb+ efflux: vs 100 μM nicotine
# nAChR α3β4 = nAChR α3β4 (Homo sapiens, UniProt P30926+P32297); type: binding
# Chain of nAChR α3β4 (P32297 32-505): as above
# Chain of nAChR α3β4 (P30926 22-498): as the sequence (P30926 22-498) above
# human α3β4 nAChR = test: [86Rb+]rubidium efflux functional assay, YXα3β4H1 cells; type: cell-based; conditions: for As Antagonist, α3β4 nAChR, inhibition of nicotine-stimulated 86Rb+ efflux: vs 100 μM nicotine
# α7 nAChR = α7 nAChR (Rattus norvegicus, UniProt Q05941); type: binding; conditions: read-out: Ki α7; rat cloned receptors labeled with 125I-α-bungarotoxin
# Chain of α7 nAChR (Q05941 23-502): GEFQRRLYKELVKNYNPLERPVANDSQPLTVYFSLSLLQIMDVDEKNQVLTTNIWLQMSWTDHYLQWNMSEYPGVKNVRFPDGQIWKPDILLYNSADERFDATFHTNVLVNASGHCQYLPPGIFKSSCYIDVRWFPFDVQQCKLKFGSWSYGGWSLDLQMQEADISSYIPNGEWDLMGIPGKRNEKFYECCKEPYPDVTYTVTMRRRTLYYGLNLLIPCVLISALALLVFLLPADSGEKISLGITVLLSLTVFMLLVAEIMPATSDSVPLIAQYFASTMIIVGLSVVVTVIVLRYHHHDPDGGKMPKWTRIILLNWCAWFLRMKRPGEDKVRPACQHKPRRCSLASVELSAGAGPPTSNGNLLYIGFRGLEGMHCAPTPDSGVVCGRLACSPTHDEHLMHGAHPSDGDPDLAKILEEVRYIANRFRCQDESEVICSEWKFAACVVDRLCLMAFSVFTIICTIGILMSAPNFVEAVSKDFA
# hα4β2 nAChR = hα4β2 nAChR (Homo sapiens, UniProt P17787+P43681); type: binding; conditions: read-out: Ki α4β2; human cloned receptors, 3H-epibatidine
# Chain of hα4β2 nAChR (P17787 26-502): as the sequence (P17787 26-502) above
# Chain of hα4β2 nAChR (P43681 27-627): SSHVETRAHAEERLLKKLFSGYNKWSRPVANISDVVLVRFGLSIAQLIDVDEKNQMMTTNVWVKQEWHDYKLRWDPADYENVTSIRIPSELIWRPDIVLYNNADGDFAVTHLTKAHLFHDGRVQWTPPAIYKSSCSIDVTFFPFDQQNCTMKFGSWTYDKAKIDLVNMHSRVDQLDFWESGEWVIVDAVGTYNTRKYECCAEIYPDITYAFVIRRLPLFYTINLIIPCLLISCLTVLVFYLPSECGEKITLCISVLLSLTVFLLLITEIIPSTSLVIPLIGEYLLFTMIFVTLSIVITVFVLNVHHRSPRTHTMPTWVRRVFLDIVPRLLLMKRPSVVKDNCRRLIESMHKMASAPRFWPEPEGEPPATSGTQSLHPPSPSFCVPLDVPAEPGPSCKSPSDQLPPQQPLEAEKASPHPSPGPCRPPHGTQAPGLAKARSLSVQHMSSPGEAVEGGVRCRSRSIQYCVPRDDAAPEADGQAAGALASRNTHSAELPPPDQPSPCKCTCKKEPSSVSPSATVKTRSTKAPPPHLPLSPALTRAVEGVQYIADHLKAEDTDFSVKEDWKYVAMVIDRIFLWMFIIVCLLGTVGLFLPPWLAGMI
# [12] = human PET, females Avg±SD (4 subjects)
# [13] = human PET, males Avg±SD (4 subjects)
# [14] = human PET, males Avg±SD (4 subjects), listed as 18F-Nifene
# [15] = [α4β2 affinity/other receptor affinity]×100, human α4β2 affinities
# [16] = 100 μM, 100 μM nicotine as 100%
# Chain of hα2β2 nAChR (Q15822 27-529): as the sequence (Q15822 27-529) above
# Chain of hα2β2 nAChR (P17787 26-502): as the sequence (P17787 26-502) above
smiles,measurement,setting,value
"CN1CCC[C@H]1c1cccnc1 [Nicotine, reference compound]",Ki,hα2β2 nAChR,3.64 nM
same,Ki,hβ4 nAChR subtypes,27 to 219 nM
same,Ki,nAChR α2β4,82.7 nM
c1cnc2cc3c(cc2n1)[C@@H]1CNC[C@H]3C1 [varen-cline],in vivo efficacy compared to nicotine,[1],30–60%
"[18F]c1ncccc1OC[C@@H]1C=CCN1 [[^18F]Nifene, 2-[18F]fluoro-3-[2-((S)-3-pyrrolinyl)methoxy]pyridine]",Ratio of thalamus to cerebellum,α4β2* nAChRs [2],3.2
same,Ratio of thalamus to cerebellum,α4β2* nAChRs [3],3.1
same,Tolerability in human subjects,[4],well tolerated in all the human subjects with no adverse side effects
same,Tolerability in human subjects,[4]; listed as [^18F] Nifene,well tolerated with no adverse effects
same,Binding in habenula,α4β2* nAChRs [5]; human PET,low levels
same,Ratio of thalamus to corpus callosum,α4β2* nAChRs [5]; human PET,2.6
same,"DVR, anterior thalamic radiation (white matter)","α4β2* nAChRs [5]; human PET, all subjects",~ 1.6
same,"DVR, red nucleus","α4β2* nAChRs [5]; human PET, all subjects",1.6–1.7
same,"DVR, superior longitudinal fasciculus","α4β2* nAChRs [5]; human PET, all subjects",~ 1.5
same,DVR ATR,α4β2* nAChRs [5]; [12],1.67
same,DVR CB,α4β2* nAChRs [5]; [12],1.54 ± 0.25
same,DVR Frontal cortex,α4β2* nAChRs [5]; [12],1.38 ± 0.15
same,DVR LG,α4β2* nAChRs [5]; [12],2.46 ± 0.07
same,DVR OG,α4β2* nAChRs [5]; [12],1.41
same,DVR Pit,α4β2* nAChRs [5]; [12],1.57
same,DVR Red Nucleus,α4β2* nAChRs [5]; [12],1.73
same,DVR SLF,α4β2* nAChRs [5]; [12],1.55
same,DVR SN/VTA,α4β2* nAChRs [5]; [12],1.75 ± 0.09
same,DVR Thalamus,α4β2* nAChRs [5]; [12],2.58 ± 0.11
same,DVR ATR,α4β2* nAChRs [5]; [13],1.58
same,DVR CB,α4β2* nAChRs [5]; [13],1.42 ± 0.18
same,DVR Frontal cortex,α4β2* nAChRs [5]; [13],1.31 ± 0.11
same,DVR LG,α4β2* nAChRs [5]; [13],2.17 ± 0.08
same,DVR OG,α4β2* nAChRs [5]; [13],1.31
same,DVR Pit,α4β2* nAChRs [5]; [13],1.45
same,DVR Red Nucleus,α4β2* nAChRs [5]; [13],1.56
same,DVR SLF,α4β2* nAChRs [5]; [13],1.38
same,DVR SN/VTA,α4β2* nAChRs [5]; [13],1.60 ± 0.08
same,DVR Thalamus,α4β2* nAChRs [5]; [13],2.24 ± 0.10
same,DVR ATR,α4β2* nAChRs [5]; [14],1.58 ± 0.13
same,DVR OG,α4β2* nAChRs [5]; [14],1.31 ± 0.12
same,DVR Pit,α4β2* nAChRs [5]; [14],1.45 ± 0.22
same,DVR Red Nucleus,α4β2* nAChRs [5]; [14],1.56 ± 0.13
same,DVR SLF,α4β2* nAChRs [5]; [14],1.38 ± 0.15
same,DVR ATR,α4β2* nAChRs [5]; human one PET,1.68
same,DVR CB,α4β2* nAChRs [5]; human one PET,1.40
same,DVR Frontal cortex,α4β2* nAChRs [5]; human one PET,1.29
same,DVR LG,α4β2* nAChRs [5]; human one PET,2.17
same,DVR OG,α4β2* nAChRs [5]; human one PET,1.41
same,DVR Pit,α4β2* nAChRs [5]; human one PET,1.62
same,DVR Red Nucleus,α4β2* nAChRs [5]; human one PET,1.64
same,DVR SLF,α4β2* nAChRs [5]; human one PET,1.55
same,DVR SN/VTA,α4β2* nAChRs [5]; human one PET,1.53
same,DVR Thalamus,α4β2* nAChRs [5]; human one PET,2.25
same,DVR ATR,α4β2* nAChRs [5]; human seven PET,1.45
same,DVR CB,α4β2* nAChRs [5]; human seven PET,1.50
same,DVR Frontal cortex,α4β2* nAChRs [5]; human seven PET,1.34
same,DVR LG,α4β2* nAChRs [5]; human seven PET,2.17
same,DVR OG,α4β2* nAChRs [5]; human seven PET,1.33
same,DVR Pit,α4β2* nAChRs [5]; human seven PET,1.63
same,DVR Red Nucleus,α4β2* nAChRs [5]; human seven PET,1.37
same,DVR SLF,α4β2* nAChRs [5]; human seven PET,1.18
same,DVR SN/VTA,α4β2* nAChRs [5]; human seven PET,1.68
same,DVR Thalamus,α4β2* nAChRs [5]; human seven PET,2.13
same,DVR ATR,α4β2* nAChRs [5]; human three PET,1.47
same,DVR CB,α4β2* nAChRs [5]; human three PET,1.18
same,DVR Frontal cortex,α4β2* nAChRs [5]; human three PET,1.17
same,DVR LG,α4β2* nAChRs [5]; human three PET,2.08
same,DVR OG,α4β2* nAChRs [5]; human three PET,1.14
same,DVR Pit,α4β2* nAChRs [5]; human three PET,1.17
same,DVR Red Nucleus,α4β2* nAChRs [5]; human three PET,1.56
same,DVR SLF,α4β2* nAChRs [5]; human three PET,1.36
same,DVR SN/VTA,α4β2* nAChRs [5]; human three PET,1.55
same,DVR Thalamus,α4β2* nAChRs [5]; human three PET,2.22
same,DVR ATR,α4β2* nAChRs [5]; human two PET,1.69
same,DVR CB,α4β2* nAChRs [5]; human two PET,1.61
same,DVR Frontal cortex,α4β2* nAChRs [5]; human two PET,1.44
same,DVR LG,α4β2* nAChRs [5]; human two PET,2.26
same,DVR OG,α4β2* nAChRs [5]; human two PET,1.35
same,DVR Pit,α4β2* nAChRs [5]; human two PET,1.36
same,DVR Red Nucleus,α4β2* nAChRs [5]; human two PET,1.67
same,DVR SLF,α4β2* nAChRs [5]; human two PET,1.43
same,DVR SN/VTA,α4β2* nAChRs [5]; human two PET,1.66
same,DVR Thalamus,α4β2* nAChRs [5]; human two PET,2.37
same,Radioactive components in rat brain,[6],the only radioactive component
same,Thalamus reference region ratio,α4β2* nAChRs [7],> 2
same,Ratio of thalamus to cerebellum,α4β2* nAChRs [8],2
"Fc1ncccc1OC[C@@H]1CCN1 [[^18F]2-FA-85380, 2-fluoro-3-(2(S)-azetidinylmethoxy)pyridine]",Dose with no adverse effects,[9],up to 10 pmol/kg
Fc1ncccc1OC[C@@H]1C=CCN1 [Nifene],Fold higher affinity for α2β2 compared to α3β2 and α4β2 subtypes,hα2β2 nAChR,approximately 5 fold
same,"% human α4β2 Selectivity, α2β2",hα2β2 nAChR; [15],244%
same,Ki,"hα2β2 nAChR; read-out: Ki α2β2, human cloned receptors, 3H-epibatidine",0.34 nM
same,"% human α4β2 Selectivity, α4β4",nAChR α4β4; [15],3.05%
same,Ki,"nAChR α4β4; read-out: Ki α4β4, human cloned receptors, 3H-epibatidine",27.2 nM
same,Affinity at all other receptor subtypes tested,[10],did not exhibit significant affinity
same,"% human α4β2 Selectivity, α3β2",hα3β2 nAChR; [15],104%
same,Ki,"hα3β2 nAChR; read-out: Ki α3β2, human cloned receptors, 3H-epibatidine",0.8 nM
same,Ki,hβ4 nAChR subtypes,27 to 219 nM
same,"% human α4β2 Selectivity, α2β4",nAChR α2β4; [15],1.58%
same,Ki,"nAChR α2β4; read-out: Ki α2β4, human cloned receptors, 3H-epibatidine",52.4 nM
same,Tolerability of intravenous injections,"[11]; Sprague-Dawley male and female rats, 1.6, 20 and 40 μg/kg/day",well tolerated
same,Morbidity or mortality,"[11]; rats, up to 40 μg/kg/day i.v.",no morbidity or mortality
same,"As Antagonist, α4β2 nAChR, inhibition of nicotine-stimulated 86Rb+ efflux",human α4β2 nAChR; 1 μM,18%
same,"As Antagonist, α4β2 nAChR, inhibition of nicotine-stimulated 86Rb+ efflux",human α4β2 nAChR; 10 μM,21%
same,"As Agonist, α4β2 nAChR, stimulated 86Rb+ efflux",human α4β2 nAChR; [16],14%
same,"As Antagonist, α4β2 nAChR, inhibition of nicotine-stimulated 86Rb+ efflux",human α4β2 nAChR; 100 μM,56%
same,"% human α4β2 Selectivity, α3β4",nAChR α3β4; [15],0.44%
same,Ki,"nAChR α3β4; read-out: Ki α3β4, human cloned receptors, 3H-epibatidine",190 nM
same,"As Antagonist, α3β4 nAChR, inhibition of nicotine-stimulated 86Rb+ efflux",human α3β4 nAChR; 1 μM,9%
same,"As Antagonist, α3β4 nAChR, inhibition of nicotine-stimulated 86Rb+ efflux",human α3β4 nAChR; 10 μM,16%
same,"As Agonist, α3β4 nAChR, stimulated 86Rb+ efflux",human α3β4 nAChR; [16],35%
same,"As Antagonist, α3β4 nAChR, inhibition of nicotine-stimulated 86Rb+ efflux",human α3β4 nAChR; 100 μM,59%
same,Ki,α7 nAChR,169 nM
same,Ki,hα4β2 nAChR,0.83 nM
